Assay results published in ChEMBL document CHEMBL3862036, “Biphenyl Pyridazinone Derivatives as Inhaled PDE4 Inhibitors: Structural Biology and Structure-Activity Relationships” (J Med Chem, 2016).
pIC50: −log10 of the molar value.

How the values were obtained:
Rattus norvegicus [1] = test: Anti-inflammatory activity in Sprague-Dawley rat assessed as inhibition of LPS-induced neutrophilia at 100 ug/kg, it administered as suspension with Penn-Century micro-sprayer aerosolizer dosed 1 hrs before LPS challenge and measured 5 hrs post dose; format: functional; conditions: inhaled or nasal
Outline: (§1)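 Suspensions in PBS/0.2% Tween 80 were homogenized, with lower doses made by 1:10 dilutions. 0.2 mL was given intratracheally by MicroSprayer to isoflurane-anesthetized fasted male Sprague-Dawley rats (230–280 g). At 1 or 18 h, rats received nebulized LPS (30 mL of a 1:100 PBS dilution of 100 mg/10 mL stock) over 40 min. Four hours later, BAL neutrophils were counted by flow cytometry.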

[2] = Pro-inflammatory activity in Sprague-Dawley rat assessed as induction of neutrophilia at 1000 ug/kg, it administered as dry powder with lactose carrier through Penn-Century insufflator; conditions: in vivo, inhaled_or_intranasal, 1 mg/kg
Rattus norvegicus [3] = test: Anti-inflammatory activity in Sprague-Dawley rat assessed as inhibition of LPS-induced neutrophilia at 10 to 1000 ug/kg, it administered as suspension with Penn-Century micro-sprayer aerosolizer dosed 1 hrs before LPS challenge and measured 5 hrs post dose; format: functional; conditions: inhaled or nasal; outline: as §1
Rattus norvegicus [4] = test: Anti-inflammatory activity in Sprague-Dawley rat assessed as inhibition of LPS-induced neutrophilia at 1000 ug/kg, it administered as suspension with Penn-Century micro-sprayer aerosolizer dosed 18 hrs before LPS challenge and measured 22 hrs post dose; format: functional; conditions: inhaled or nasal; outline: as §1
Rattus norvegicus [5] = test: Anti-inflammatory activity in Sprague-Dawley rat assessed as inhibition of LPS-induced neutrophilia at 1000 ug/kg, it administered as dry powder with lactose carrier through Penn-Century insufflator dosed 1 hrs before LPS challenge and measured 5 hrs post dose; format: functional
Outline: (§2)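 Compounds were micronized, comixed with lactose, and 5 mg of the mixture was insufflated intratracheally into isoflurane-anesthetized fasted male Sprague-Dawley rats (230–280 g). LPS aerosol (30 mL of a 1:100 PBS dilution of 100 mg/10 mL stock) was nebulized for 40 min at 1 or 18 h post-dose. BAL was taken 4 h later and neutrophils counted by flow cytometry. Controls: lactose alone, lactose+LPS, fluticasone (10% in lactose).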

Rattus norvegicus [6] = test: Anti-inflammatory activity in Sprague-Dawley rat assessed as inhibition of LPS-induced neutrophilia at 10 ug/kg, it administered as dry powder with lactose carrier through Penn-Century insufflator dosed 1 hrs before LPS challenge and measured 5 hrs post dose; format: functional; outline: as §2
Adenosine receptor A1 = target: T1, Adenosine receptor A1 (Homo sapiens, UniProt P30542); test: Antagonist activity at adenosine A1 receptor (unknown origin)
T1 sequence (P30542 whole entry): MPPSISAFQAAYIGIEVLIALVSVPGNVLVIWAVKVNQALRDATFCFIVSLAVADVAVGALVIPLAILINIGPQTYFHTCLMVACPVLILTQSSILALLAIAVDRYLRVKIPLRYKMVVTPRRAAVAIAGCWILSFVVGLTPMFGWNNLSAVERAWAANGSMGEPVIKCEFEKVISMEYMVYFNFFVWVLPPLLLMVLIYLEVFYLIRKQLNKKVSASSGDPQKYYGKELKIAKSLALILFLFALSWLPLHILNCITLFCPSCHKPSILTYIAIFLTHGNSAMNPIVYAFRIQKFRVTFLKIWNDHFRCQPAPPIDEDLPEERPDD

[7] = Inhibition of PDE4 in human whole blood assessed as reduction in LPS-induced TNFalpha production incubated for 24 hrs by ELISA; format: tissue-based
Outline: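 Human whole blood was preincubated with LPS (final 1 μg/mL) for 10 min at 37 °C with rocking. 200 μL was added to wells holding increasing inhibitor concentrations in 100% DMSO. Plates were incubated 24 h at 37 °C under agitation, then placed on ice, diluted with PBS and centrifuged at 800g, 4 °C, for 15 min before TNF-α measurement.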

Adenosine receptor A2a = Adenosine receptor A2a (Homo sapiens, UniProt P29274); test: Antagonist activity at adenosine A2a receptor (unknown origin)
Rattus norvegicus [8] = test: Toxicity in Sprague-Dawley rat model of LPS-induced neutrophilia assessed as induction of irritation in lungs at 1000 ug/kg, it administered as dry powder with lactose carrier through Penn-Century insufflator dosed 18 hrs before LPS challenge and measured 22 hrs post dose; format: organism-based; conditions: in vivo, inhaled_or_intranasal, 1 mg/kg
Adenosine receptor A2b = target: T2, Adenosine receptor A2b (Homo sapiens, UniProt P29275); test: Antagonist activity at adenosine A2b receptor (unknown origin)
T2 sequence (P29275 whole entry): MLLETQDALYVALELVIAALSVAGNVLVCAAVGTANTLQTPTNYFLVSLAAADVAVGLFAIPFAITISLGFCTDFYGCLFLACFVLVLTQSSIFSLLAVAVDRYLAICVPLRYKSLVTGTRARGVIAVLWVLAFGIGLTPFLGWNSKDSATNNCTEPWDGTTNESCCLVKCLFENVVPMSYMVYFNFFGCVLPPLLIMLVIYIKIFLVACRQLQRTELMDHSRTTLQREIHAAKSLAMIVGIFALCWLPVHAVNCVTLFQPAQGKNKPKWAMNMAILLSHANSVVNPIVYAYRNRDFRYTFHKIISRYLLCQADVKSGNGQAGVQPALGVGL

[9] = Inhibition of PDE4 in PBMC (unknown origin) assessed as reduction in LPS-induced TNFalpha production incubated for 24 hrs by ELISA; conditions: Homo sapiens
[10] = Selectivity index, ratio of IC50 for adenosine A1/A2a/A2b receptor (unknown origin) to IC50 for inhibition of PDE4 in PBMC (unknown origin) assessed as reduction in LPS-induced TNFalpha production; set-up: species or system Homo sapiens
Rattus norvegicus [11] = test: Anti-inflammatory activity in Sprague-Dawley rat assessed as inhibition of LPS-induced neutrophilia at 300 ug/kg, it administered as suspension with Penn-Century micro-sprayer aerosolizer dosed 18 hrs before LPS challenge and measured 22 hrs post dose; format: functional; conditions: inhaled or nasal; outline: as §1
Rattus norvegicus [12] = test: Anti-inflammatory activity in Sprague-Dawley rat assessed as inhibition of LPS-induced neutrophilia at 100 ug/kg, it administered as suspension with Penn-Century micro-sprayer aerosolizer dosed 18 hrs before LPS challenge and measured 22 hrs post dose; format: functional; conditions: inhaled or nasal; outline: as §1
Rattus norvegicus [13] = test: Anti-inflammatory activity in Sprague-Dawley rat assessed as inhibition of LPS-induced neutrophilia at 30 ug/kg, it administered as suspension with Penn-Century micro-sprayer aerosolizer dosed 18 hrs before LPS challenge and measured 22 hrs post dose; format: functional; conditions: inhaled or nasal; outline: as §1
[14] = target: 3',5'-cyclic-AMP phosphodiesterase 4B (Homo sapiens, UniProt Q07343); test: Inhibition of human recombinant PDE4B1 assessed as reduction in [3H]cAMP hydrolysis to [3H]AMP incubated for 60 mins by PDE-SPA assay
3',5'-cyclic-AMP phosphodiesterase 4B, sequence (Q07343 whole entry): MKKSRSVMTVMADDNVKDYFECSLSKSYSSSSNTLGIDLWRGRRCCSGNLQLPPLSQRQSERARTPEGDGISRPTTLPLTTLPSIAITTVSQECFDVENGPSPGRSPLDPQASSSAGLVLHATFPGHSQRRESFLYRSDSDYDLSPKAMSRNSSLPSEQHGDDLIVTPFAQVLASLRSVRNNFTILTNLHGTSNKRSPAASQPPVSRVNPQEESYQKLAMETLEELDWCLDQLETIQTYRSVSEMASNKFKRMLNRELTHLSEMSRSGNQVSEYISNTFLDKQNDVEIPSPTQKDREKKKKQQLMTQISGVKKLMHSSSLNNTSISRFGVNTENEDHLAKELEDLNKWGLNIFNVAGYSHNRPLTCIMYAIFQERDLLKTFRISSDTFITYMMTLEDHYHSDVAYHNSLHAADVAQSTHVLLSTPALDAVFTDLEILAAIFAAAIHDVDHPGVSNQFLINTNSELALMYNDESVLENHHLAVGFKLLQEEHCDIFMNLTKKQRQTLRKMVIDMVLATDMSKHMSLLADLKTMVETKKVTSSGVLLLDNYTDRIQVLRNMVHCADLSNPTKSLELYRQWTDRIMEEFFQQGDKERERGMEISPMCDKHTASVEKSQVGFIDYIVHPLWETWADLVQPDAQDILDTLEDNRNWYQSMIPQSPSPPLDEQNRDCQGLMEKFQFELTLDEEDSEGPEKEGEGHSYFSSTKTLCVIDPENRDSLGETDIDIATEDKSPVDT

Adenosine receptor A2a, sequence (P29274 whole entry): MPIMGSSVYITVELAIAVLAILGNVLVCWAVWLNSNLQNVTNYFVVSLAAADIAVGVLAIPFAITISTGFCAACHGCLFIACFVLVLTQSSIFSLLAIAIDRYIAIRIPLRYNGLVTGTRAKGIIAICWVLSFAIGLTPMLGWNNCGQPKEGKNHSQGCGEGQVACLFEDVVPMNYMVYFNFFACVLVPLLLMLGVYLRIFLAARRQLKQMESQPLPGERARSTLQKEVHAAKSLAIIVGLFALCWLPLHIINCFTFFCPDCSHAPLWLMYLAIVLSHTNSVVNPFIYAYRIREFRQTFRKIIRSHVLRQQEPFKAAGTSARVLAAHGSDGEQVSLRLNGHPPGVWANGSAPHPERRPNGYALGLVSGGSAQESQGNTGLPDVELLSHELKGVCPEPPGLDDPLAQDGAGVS

Row | fold change (FC) [2] | pIC50 (Adenosine receptor A1) | pIC50 [7] | pIC50 (Adenosine receptor A2a) | pIC50 (Adenosine receptor A2b) | pIC50 [9] | pIC50 [14] | Structure (SMILES) | inhibition in vivo at 0.1 mg/kg (Rattus norvegicus [1]) [%] | ED50 (Rattus norvegicus [3]) [mg/kg] | inhibition in vivo at 1 mg/kg (Rattus norvegicus [4]) [%] | inhibition in vivo at 1 mg/kg (Rattus norvegicus [5]) [%] | inhibition in vivo at 0.01 mg/kg (Rattus norvegicus [6]) [%] | Activity (Rattus norvegicus [8]) | Ratio IC50 [10] | inhibition in vivo at 0.3 mg/kg (Rattus norvegicus [11]) [%] | inhibition in vivo at 0.1 mg/kg (Rattus norvegicus [12]) [%] | inhibition in vivo at 0.03 mg/kg (Rattus norvegicus [13]) [%]
1 | 3.2 | 8.70 | 6.37 | 7.55 | 7.11 | 9.52 | – | CCn1nc(-c2cccc(-c3cccc(C(=O)NCCN(C)C)c3)c2)cc(NC(=O)Nc2c(Cl)cncc2Cl)c1=O | 70 | 0.0035 | 38 | 8 | 38 | Toxic | – | – | – | –
2 | – | < 6.00 | – | < 6.00 | < 6.00 | 9.54 | 9.66 | CCn1nc(-c2cccc(-c3cc(C(=O)NC4CC4)cc(C(=O)NC4CCN(Cc5ccccc5)CC4)c3)c2)cc(NC(=O)Nc2c(Cl)cncc2Cl)c1=O | – | 0.029 | – | – | – | – | >1000 | 60 | 45 | 49
